From PMC4471785 (Cancer Science, 2015)

Tests used:
[1] = biological target: LAT1 (Homo sapiens, UniProt Q01650); assay: Inhibition of DOX or Asp-DOX uptake into S2-LAT1 cells by amino acids; format: cell-based; settings: 100 μmol/L amino acid, 2 min; for Inhibition of the uptake of Asp-DOX by amino acids: 20 μmol/L Asp-DOX; for Inhibition of the uptake of DOX by amino acids: 20 μmol/L DOX
How it was run: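 S2-LAT1 cells incubated 2 min with 20 μmol/L test compound, with or without 100 μmol/L Leu, Met, Phe, Asp, Glu or Gly. Uptake stopped by three cold DPBS washes. Internalised drug extracted with methanol and quantified by HPLC.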

[2] = system: H1299 (human non-small cell lung carcinoma cell line); assay: MTT cytotoxicity, H1299; format: cell-based; settings: 48 h
How it was run: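 Cells maintained in DMEM or RPMI-1640 with 10% FBS, penicillin and streptomycin at 37°C, 5% CO2. Seeded at 2000–4000 cells/well and grown 48 h, then exposed to test compound at 10, 20 or 50 μg/mL for 48 h. MTT (5 mg/mL stock, 20 μL per 100 μL) added for 2 h; absorbance read at 492 nm. Six repeats; inhibition rate computed from mean values.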

[3] = system: HepG2 (LAT1-positive); assay: Cellular uptake in vitro, HepG2; format: cell-based, human; settings: 2 h
How it was run: (§1)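 HepG2 or H1299 cells seeded at 1.5 × 10^5/well and grown 48 h. Then exposed to test compound at 0, 10, 20 or 50 μg/mL in serum-free medium for 2 h at 37°C, 5% CO2. Rinsed three times with cold DPBS and imaged by fluorescence (excitation 475 nm, 580 nm). Cells then extracted with methanol and sonicated 10 min; supernatant quantified by HPLC/MS.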

[4] = system: H1299 (LAT1-negative); assay: Cellular uptake in vitro, H1299; format: cell-based, human; settings: 2 h
How it was run: as §1

[5] = system: MDR1-overexpressing MDCK cells; assay: Bidirectional transport assay; format: in vitro ADME; settings: 50 μg/mL
How it was run: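 MDCK-MDR1 cells grown in high-glucose DMEM with 10% FBS. Seeded at 2 × 10^5 cells per 1.12 cm2 on polycarbonate Transwell inserts (0.4-μm pores) and used after about 7 days. TEER checked first. After 20 min equilibration in HBSS with 25 mM HEPES, 50 μg/mL test compound was added to the apical or basolateral donor side at 37°C with 60 rpm shaking. Receiver sampled at 60 min for HPLC-fluorescence. PDR = Papp(B–A)/Papp(A–B); n = 3.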

[6] = Pharmacokinetics in healthy mice; format: in vivo
How it was run: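 Healthy mice dosed 5 mg/kg via tail vein. Retrobulbar blood taken at 0, 2, 5, 10, 15, 30 min, 1, 2 and 4 h, mixed with 0.5 mM EDTA-PBS and spun at 1750 g for 15 min. Supernatant extracted with methanol, dried under nitrogen, reconstituted in mobile phase and analysed by HPLC. AUC0−t by non-compartmental i.v. bolus model.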

[7] = system: HepG2 tumors; assay: Biodistribution in HepG2 tumor-bearing mice; format: in vivo; settings: HepG2 models; DOX-treated versus Asp-DOX-treated mice; 5 mg/kg i.v.; 1 h
How it was run: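 Male nude mice ([…], 4 weeks, 18–22 g) implanted s.c. above the right femoral joint with 1.0 × 107 HepG2, HCT116 or H1299 cells in 0.1 mL PBS, 3–5 per line. On day 20, with tumours about 100 mm3, 5 mg/kg given i.v. Killed 1 h later; tissues frozen in liquid nitrogen. Homogenates extracted twice with methanol (1-naphthol internal standard) for HPLC/MS; reported as % injected dose/g tissue.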

[8] = system: H1299 tumors; assay: Biodistribution in H1299 tumor-bearing mice; format: in vivo; settings: H1299 models; DOX versus Asp-DOX; 5 mg/kg i.v.; 1 h
[9] = system: H1299 tumors; assay: Therapy study, H1299 tumor model; format: in vivo, mice; settings: 5 mg/kg i.v. twice a week
How it was run: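 Nude mice bearing s.c. HepG2 or H1299 xenografts, set up as in the biodistribution model, split into three groups once tumours reached 100 mm3. Groups given saline, doxorubicin or test compound at 5 mg/kg i.v. twice a week. Tumours measured twice weekly; volume = length × width²/2; volumes compared after 21 days of treatment.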

Sequence of LAT1 (Q01650 whole entry): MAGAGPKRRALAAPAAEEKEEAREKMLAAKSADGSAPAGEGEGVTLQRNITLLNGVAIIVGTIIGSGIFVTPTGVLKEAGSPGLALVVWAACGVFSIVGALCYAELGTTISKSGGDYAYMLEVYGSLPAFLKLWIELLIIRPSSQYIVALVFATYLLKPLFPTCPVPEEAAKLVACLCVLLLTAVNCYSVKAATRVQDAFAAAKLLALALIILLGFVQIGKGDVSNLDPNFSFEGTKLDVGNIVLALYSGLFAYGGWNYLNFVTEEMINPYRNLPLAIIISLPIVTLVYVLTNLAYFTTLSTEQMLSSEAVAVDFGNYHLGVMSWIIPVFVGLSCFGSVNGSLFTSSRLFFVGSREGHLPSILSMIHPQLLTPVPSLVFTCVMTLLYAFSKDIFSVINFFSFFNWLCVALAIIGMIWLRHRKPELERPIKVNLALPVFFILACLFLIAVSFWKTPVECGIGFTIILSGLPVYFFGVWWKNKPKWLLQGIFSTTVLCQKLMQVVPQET
Sequence of LAT1 (P08195 102-630 partner): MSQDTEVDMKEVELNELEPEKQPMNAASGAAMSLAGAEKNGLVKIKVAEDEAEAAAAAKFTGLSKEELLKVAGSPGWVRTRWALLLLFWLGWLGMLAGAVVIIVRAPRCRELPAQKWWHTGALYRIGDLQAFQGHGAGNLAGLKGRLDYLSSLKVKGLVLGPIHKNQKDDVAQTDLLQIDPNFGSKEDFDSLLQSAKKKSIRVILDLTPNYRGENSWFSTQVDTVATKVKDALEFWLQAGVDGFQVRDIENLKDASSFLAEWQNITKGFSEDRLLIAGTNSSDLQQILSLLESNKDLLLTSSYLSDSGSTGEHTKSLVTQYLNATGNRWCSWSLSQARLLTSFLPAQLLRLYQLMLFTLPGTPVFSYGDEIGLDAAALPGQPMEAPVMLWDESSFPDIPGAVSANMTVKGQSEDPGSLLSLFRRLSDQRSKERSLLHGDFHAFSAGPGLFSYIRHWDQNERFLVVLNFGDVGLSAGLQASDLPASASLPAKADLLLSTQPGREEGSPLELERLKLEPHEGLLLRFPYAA

## C[C@H](N)C(=O)O [Ala]
[1]
  Inhibition of the uptake of Asp-DOX by amino acids: no inhibition
  Inhibition of the uptake of DOX by amino acids: neither 100 μmol/L Leu, Met, or Phe, nor 100 μmol/L Ala, Glu, or Gly inhibited

## COc1cccc2c1C(=O)c1c(O)c3c(c(O)c1C2=O)C[C@@](O)(C(=O)CO)C[C@@H]3O[C@H]1C[C@H](N)[C@H](O)[C@H](C)O1 [DOX, doxorubicin]
[2]
  IC50: 36.51 μg/ml μg/mL
[3]; dose 10 μg/mL
  Uptake: 0.21 ± 0.030 µg/mL
[3]; dose 20 μg/mL
  Uptake: 0.44 ± 0.032 µg/mL
[3]; dose 50 μg/mL
  Uptake: 0.70 ± 0.079 µg/mL
[4]; dose 10 μg/mL
  Uptake: 0.20 ± 0.059 µg/mL
[4]; dose 20 μg/mL
  Uptake: 0.33 ± 0.019 µg/mL
[4]; dose 50 μg/mL
  Uptake: 0.69 ± 0.055 µg/mL
[5]
  PDR (efflux rate, Papp(B–A):Papp(A–B)): 13.01 ± 1.425
[5]; apical to basolateral, 60 min
  Papp A–B: 0.53 ± 0.093 10^−6 cm/s
[5]; basolateral to apical, 60 min
  Papp B–A: 6.63 ± 0.328 10^−6 cm/s
[6]; 5 mg/kg i.v. (tail vein), blood
  t1/2: 15.12 min
[6]; 5 mg/kg i.v., 0-4 h
  AUC0−t: 158.894 µg·min/mL
[7]
  Drug levels in heart, liver, and lung: significantly higher
[8]
  Drug levels in tissues: higher than that of Asp-DOX in all tissues
[9]
  Antitumor effect: stronger than that of Asp-DOX and saline

## N[C@@H](CCC(=O)O)C(=O)O [Glu]
[1]
  Inhibition of the uptake of Asp-DOX by amino acids: no inhibition
  Inhibition of the uptake of DOX by amino acids: neither 100 μmol/L Leu, Met, or Phe, nor 100 μmol/L Ala, Glu, or Gly inhibited

## NCC(=O)O [Gly]
[1]
  Inhibition of the uptake of Asp-DOX by amino acids: no inhibition
  Inhibition of the uptake of DOX by amino acids: neither 100 μmol/L Leu, Met, or Phe, nor 100 μmol/L Ala, Glu, or Gly inhibited

## CC(C)C[C@H](N)C(=O)O [Leu, leucine]
[1]
  Inhibition of the uptake of Asp-DOX by amino acids: strongly inhibited
  Inhibition of the uptake of DOX by amino acids: neither 100 μmol/L Leu, Met, or Phe, nor 100 μmol/L Ala, Glu, or Gly inhibited

## CSCC[C@H](N)C(=O)O [Met, methionine]
[1]
  Inhibition of the uptake of Asp-DOX by amino acids: strongly inhibited
  Inhibition of the uptake of DOX by amino acids: neither 100 μmol/L Leu, Met, or Phe, nor 100 μmol/L Ala, Glu, or Gly inhibited

## N[C@@H](Cc1ccccc1)C(=O)O [Phe, phenylalanine]
[1]
  Inhibition of the uptake of Asp-DOX by amino acids: strongly inhibited
  Inhibition of the uptake of DOX by amino acids: neither 100 μmol/L Leu, Met, or Phe, nor 100 μmol/L Ala, Glu, or Gly inhibited
